Data set [1] relates to Plasmodium falciparum. The experiment in a line: Antimalarial activity against Plasmodium falciparum 3D7 cultured in human O+ erythrocytes assessed as reduction in parasite growth incubated for 48 hrs by SYBR green I based fluorescence assay. It counts as functional, organism-based. As to conditions: 3D7, 48 h. The method, boiled down: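 Sorbitol-synchronized ring-stage cultures (2% haematocrit, 1% parasitaemia) were exposed to serial dilutions in complete RPMI, top concentration 10 µM, for 48 h. Chloroquine served as positive control and no compound as negative control. Lysis buffer with SYBR Green I (Tris pH 7.5, EDTA, saponin, Triton X-100) was added for 1 h in the dark at 37°C. Fluorescence was read at ex 485/em 530 nm, and IC50 came from sigmoidal curves, checked against Giemsa smears.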

Data set [2] is described as follows: Selectivity index, ratio of HC50 for haemolytic activity in human erythrocytes to IC50 for antimalarial activity against Plasmodium falciparum 3D7 cultured in human O+ erythrocytes. It counts as toxicity, cell-based. As to conditions: read-out: Selectivity Index.
Data set [3] in a line: Haemolytic activity in human erythrocytes assessed as induction of hemolysis incubated for 1 hr. It counts as cell-based, Erythrocyte. Put shortly:
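Human erythrocytes from fresh heparinized blood were suspended at 5 vol% in PBS (pH 7.4), mixed 3:1 with serially diluted compound, and incubated 1 h at 37°C. Controls were no compound and 1 vol% Triton X-100. After centrifugation, supernatant A540 gave % haemolysis relative to the Triton control. HC50 is the mean ± SEM of at least two independent experiments, each run in triplicate.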

Data set [4] has as its system Plasmodium berghei. The experiment in a line: Antimalarial activity against Plasmodium berghei ANKA infected in Swiss-Harlan mouse model of cerebral malaria assessed as time duration for complete mouse mortality at 20 mg/kg, ip for 4 days dosed 2 hrs post infection and measured 5 days post infection by Giemsa staining based Peter's 4 day test (reference value: =<7 days). It counts as functional. The method, boiled down: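 Female Swiss mice, 6-8 weeks old, infected IP with 10⁷ P. berghei ANKA parasitized RBCs. Starting 2 h post-infection, 20 mg/kg IP (PBS vehicle; PBS-only controls) every 24 h for four days, n=4. Day-5 parasitemia read from Giemsa-stained tail-blood smears; survival followed until death.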

The test system of data set [5] is Plasmodium berghei. The experiment in a line: Antimalarial activity against Plasmodium berghei ANKA infected in Swiss-Harlan mouse model of cerebral malaria assessed as reduction in parasitemia at 20 mg/kg, ip for 4 days dosed 2 hrs post infection and measured 5 days post infection by Giemsa staining based Peter's 4 day test. It counts as functional. Also on record: scale not given: the % may be the effect or the level left. The method, boiled down:
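Female Swiss mice (6-8 weeks) were infected IP with 10⁷ P. berghei ANKA-parasitized RBCs. Two hours later, groups (n=4) received 20 mg/kg IP or PBS control, repeated every 24 h for four days. Parasitemia was read on day 5 from Giemsa-stained tail-blood smears, and survival was followed until death.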

Data set [6] can be described thus: Toxicity in Balb/c mouse at 5.5 to 175 mg/kg, iv for 14 days. It counts as organism-based. Particulars: in vivo. Put shortly: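 Female Balb/c mice, 6-8 weeks old, dosed intravenously in PBS at 175, 55, 17.5 and 5.5 mg/kg. Adverse effects were observed directly for 4 h and mortality for 14 days. LD50 was calculated from survival with the Spearman-Karber equation.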

Data set [7] relates to Mus musculus. The experiment in a line: Toxicity in Balb/c mouse assessed as effect on blood electrochemical balance by measuring sodium level at 20 mg/kg, iv. It counts as organism-based. Particulars: in vivo.
The test system of data set [8] is Mus musculus. The experiment in a line: Toxicity in Balb/c mouse assessed as effect on AST level level at 20 mg/kg, iv. It counts as organism-based. Particulars: in vivo.
Data set [9] concerns Plasmodium falciparum. Nature of the data set: Antimalarial activity against […] Plasmodium falciparum MRC2 cultured in human O+ erythrocytes assessed as reduction in parasite growth incubated for 48 hrs by SYBR green I based fluorescence assay. It counts as functional, organism-based. Particulars: MRC2, 48 h. The method, boiled down:
(§1)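 Sorbitol-synchronized ring-stage cultures (2% haematocrit, 1% parasitaemia) exposed for 48 h to serial dilutions in complete RPMI, top concentration 10µM. CQ was the positive control and drug-free wells the negative control. Growth was read by SYBR Green I lysis buffer, 1 h at 37°C in the dark, fluorescence ex 485/em 530 nm. IC50 came from sigmoidal curve fits, checked by Giemsa smears.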

For data set [10], the system named is Mus musculus. The experiment in a line: Toxicity in Balb/c mouse assessed as effect on blood electrochemical balance by measuring chloride level at 20 mg/kg, iv. It counts as organism-based. Particulars: in vivo.
The subject of data set [11] is Plasmodium falciparum. The experiment in a line: Antimalarial activity against […] Plasmodium falciparum RKL9 cultured in human O+ erythrocytes assessed as reduction in parasite growth incubated for 48 hrs by SYBR green I based fluorescence assay. It counts as functional, organism-based. Particulars: RKL9, 48 h. The method, boiled down:
as §1

Data set [12] concerns Mus musculus. Nature of the data set: Toxicity in Plasmodium berghei ANKA infected in Swiss-Harlan mouse model of cerebral malaria assessed as induction of mouse death at 30 mg/kg, ip for 4 days dosed 2 hrs post infection and measured 5 days post infection by Giemsa staining based Peter's 4 day test. It counts as organism-based. As to conditions: in vivo, 120 h.
The subject of data set [13] is Mus musculus. Nature of the data set: Toxicity in Balb/c mouse assessed as effect on blood electrochemical balance by measuring potassium level at 20 mg/kg, iv. Particulars: in vivo. It counts as organism-based.
The subject of data set [14] is Mus musculus. The experiment in a line: Toxicity in Balb/c mouse assessed as effect on ALT level level at 20 mg/kg, iv. As to conditions: in vivo. It counts as organism-based.
For data set [15], the system named is Mus musculus. The experiment in a line: Toxicity in Balb/c mouse assessed as effect on urea nitrogen level level at 20 mg/kg, iv. It counts as organism-based. As to conditions: in vivo.
The subject of data set [16] is Mus musculus. Nature of the data set: Toxicity in Balb/c mouse assessed as effect on creatinine level level at 17.5 mg/kg, iv. Particulars: in vivo.
The test system of data set [17] is Mus musculus. The experiment in a line: Toxicity in Plasmodium berghei ANKA infected in Swiss-Harlan mouse model of cerebral malaria assessed as induction of prolonged malaise at 30 mg/kg, ip for 4 days dosed 2 hrs post infection and measured 5 days post infection by Giemsa staining based Peter's 4 day test. It counts as organism-based. As to conditions: in vivo, 120 h.

Regarding `CCCCCCCCN(Cc1ccccc1)C(=O)C(CCCCNC(=O)OC(C)(C)C)NC(=O)OC(C)(C)C` (stereo not given), in the data set with Plasmodium falciparum [1], the IC50 (usually the concentration at which inhibition is half-maximal) was 4 µM. The selectivity ratio in [2] stood at 141. For the same compound, the HC50 (commonly the concentration giving 50% haemolysis) at 1 h in data set [3] came out at 564 µM.

With `CCCCCCCCN(Cc1cccc2ccccc12)C(=O)C(CCCCNC(=O)OC(C)(C)C)NC(=O)OC(C)(C)C` (stereo not given), the IC50 in the data set with Plasmodium falciparum [1] was 3 µM. In data set [2], the selectivity ratio stood at 32. Besides, the HC50 at 1 h in data set [3] was 96 µM.

On to `CCCCCCN(Cc1cccc2ccccc12)C(=O)C(CCCCNC(=O)OC(C)(C)C)NC(=O)OC(C)(C)C.O=C(O)C(F)(F)F.O=C(O)C(F)(F)F` (stereo not given), for which the Time in the data set on Plasmodium berghei [4] came to 12 days. For the same compound, the Activity with Plasmodium berghei [5] is listed as 60%; with Mus musculus [7], “Non-Toxic”; in the data set on Mus musculus [8], “Non-Toxic”; in the data set on Mus musculus [10], “Non-Toxic”; with Mus musculus [12], “Toxic”; in the data set with Mus musculus [13], “Non-Toxic”. In addition, the Activity result in the data set with Mus musculus [14] was “Non-Toxic”; in the data set on Mus musculus [15], “Non-Toxic”; in the data set on Mus musculus [16], “Non-Toxic”; in the data set on Mus musculus [17] it was “Toxic”. In data set [6], the LD50 (usually the dose at which mortality reaches 50%) at 336 h amounted to 98 mg/kg. For the same compound, the 50% inhibitory concentration (IC50) in the data set on Plasmodium falciparum [1] was 1 µM; in the data set with Plasmodium falciparum [9] it was 5 µM; in the data set on Plasmodium falciparum [11] it was 1.4 µM. Further, the selectivity ratio in [2] is 850. In addition, in data set [3], the concentration for 50% haemolysis (HC50) at 1 h is 850 µM.

In the case of `CCCCCCN(Cc1ccccc1)C(=O)C(CCCCNC(=O)OC(C)(C)C)NC(=O)OC(C)(C)C` (stereo not given), the half-inhibitory concentration (IC50) with Plasmodium falciparum [1] is over 5 µM. For the same compound, in data set [3], the HC50 at 1 h is over 1000 µM.
